From PubChem BioAssay
In the library only some 29% were active in any assay of this set; here they are far more common.
CYP2C19 act: cytochrome P450 2C19 (human) activation | 96,000 tested, under 10 active | activation factor at 5 µM | recombinant CYP2C19, luciferin-H EGE luminescence; hits give high values; 0 = fully inhibited enzyme, 1 = untreated enzyme | AID 1025 | P33261;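 active = activation factor of at least 2 at 5 µM in the primary screen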;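 note: 0 = wells with 2.5 mM tranylcypromine and 1 = vehicle-only wells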
Target sequence (P33261 whole entry, looked up): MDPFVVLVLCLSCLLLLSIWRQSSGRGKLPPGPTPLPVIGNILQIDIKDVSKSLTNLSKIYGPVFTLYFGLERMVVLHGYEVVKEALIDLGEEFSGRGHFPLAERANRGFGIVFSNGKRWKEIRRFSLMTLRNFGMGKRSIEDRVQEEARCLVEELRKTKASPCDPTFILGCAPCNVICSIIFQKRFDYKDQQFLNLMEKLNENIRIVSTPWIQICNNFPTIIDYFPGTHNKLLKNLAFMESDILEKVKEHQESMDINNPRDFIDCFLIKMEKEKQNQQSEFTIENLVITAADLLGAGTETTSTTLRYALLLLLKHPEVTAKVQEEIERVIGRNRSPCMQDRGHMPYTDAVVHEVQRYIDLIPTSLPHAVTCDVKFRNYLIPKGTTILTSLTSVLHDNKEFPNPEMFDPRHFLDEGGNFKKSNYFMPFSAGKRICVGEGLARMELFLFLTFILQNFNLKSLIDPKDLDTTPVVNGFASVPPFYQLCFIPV
CYP2C9 inh: inhibitors of human CYP2C9 | P11712 | CYP2C9 Supersomes, luciferin-H conversion, luminescence | inhibition, % at 5 µM | 20% of 96,000 active;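 active = blocking of liver enzyme CYP2C9 beyond about 50% at 5 µM, limit read from the data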
CYP2C19 inhib: blocks human cytochrome P450 2C19 | P33261 | CYP2C19 Supersomes, luciferin-H EGE luminescence, 30 min | inhibition, % at 5 µM | 21% of 96,000 active;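 active = CYP2C19 inhibition above a set limit at 5 µM in the primary screen, cut at about 50% in these data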;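 note: plate controls were negative control wells for no effect and 2.5 mM tranylcypromine positive control for full effect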
E coli WT exp: E. coli BW25113 growth inhibition, expanded screen. OD600 absorbance. growth inhibition, % at 100 µM. 0.15% of 98,000 active. AID 710;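 active = growth inhibition above about 50% at one test dose, limit read from the data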;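 note: growth measured after 20 h incubation at 37 °C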
tolC growth inh: blocks growth of E. coli BW25113 tolC mutant; 2.2% of 65,000 active; growth inhibition, % at 10 µM (by protocol); AID 573; OD615;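 active = growth inhibition at or above a cutoff equal to the mean over every tested compound plus 3 SD, cut at about 60% in these data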;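 note: growth measured after 20 h incubation at 37 °C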
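signal = optical density read at 615 nm | test system = E. coli ΔtolC::kan strain BW25113 | timing = 20 h compound exposure of bacteria at 37 °C | buffer or medium = LB medium plus 50 µg/mL kanamycin | compound dosing = 10 µM final, single dose | evaluation = % inhibition of E. coli growth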
CYP2C9 activ: CYP2C9 (human) activation; recombinant CYP2C9, luciferin-H conversion, luminescence; hits give high values; factor 1 = untreated enzyme, 0 = blocked; P11712; 1.4% of 96,000 active; activation factor at 5 µM;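 active = activation factor of 2 or more for CYP2C9 at a 5 µM dose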;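 note: 0 = sulfaphenazole-blocked wells and 1 = vehicle-only wells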
Active calls of the source: *.

Results for CO/N=C/c1ccc(N2CCN(C(=O)c3ccc(F)cc3)CC2)c([N+](=O)[O-])c1 ?
CYP2C19 act: 0.6; CYP2C9 inh: 42; CYP2C19 inhib: 39; E coli WT exp: -8; CYP2C9 activ: 0.6

Results for CC(=O)Cc1nsc(NC(=O)c2cn(-c3ccccc3)nc2-c2ccc(Br)cc2)n1 ?
CYP2C19 act: 1.3; CYP2C9 inh: 0; CYP2C19 inhib: -31; E coli WT exp: 3; CYP2C9 activ: 1

How did O=C(CCS(=O)(=O)c1cccc2nonc12)NCCc1ccccc1 do in these assays?
CYP2C19 act: 0.5; CYP2C9 inh: 3; CYP2C19 inhib: 53*; E coli WT exp: 8; tolC growth inh: -5; CYP2C9 activ: 1

What do the screens show for `O=c1c2cccc3c(N4CCOCC4)ccc(c32)c2nc3ccccc3n12`?
CYP2C19 act: 0.9; CYP2C9 inh: 18; CYP2C19 inhib: 15; tolC growth inh: -18; CYP2C9 activ: 0.8

What do the screens show for `COC(=O)Cc1cc(=O)[nH]c(/N=C(\N)Nc2ccccc2)n1`?
CYP2C19 act: 1; CYP2C9 inh: -6; CYP2C19 inhib: 0; E coli WT exp: -5; CYP2C9 activ: 1.1

Results for O=C(CN1C(=O)CSC1=O)N1CCc2ccccc2C1 ?
CYP2C19 act: 1.1; CYP2C9 inh: 2; CYP2C19 inhib: -11; E coli WT exp: 6; tolC growth inh: -3; CYP2C9 activ: 1

What do the screens show for `CCN1CCN(C(=O)CN(C)S(=O)(=O)c2ccc(OC)c(C)c2)CC1`?
CYP2C19 act: 1; CYP2C9 inh: -62; CYP2C19 inhib: -2; E coli WT exp: 2; CYP2C9 activ: 1.6

Results for CCOC(=O)CSc1nnc2n(C3CCCCC3)c(=O)c3c4c(sc3n12)CCCC4 ?
CYP2C19 act: 0.5; CYP2C9 inh: 63*; CYP2C19 inhib: 54*; E coli WT exp: -8; tolC growth inh: 18; CYP2C9 activ: 0.4

What do the screens show for `O=C(Nc1cccc(Cl)c1N1CCCCC1)c1ccc2c(c1)OCCO2`?
CYP2C19 act: 0.8; CYP2C9 inh: 65*; CYP2C19 inhib: 19; E coli WT exp: -4; tolC growth inh: 12; CYP2C9 activ: 0.3

What do the screens show for `O=C(Nc1ccc(S(=O)(=O)Nc2ncccn2)cc1)c1ccc(Br)s1`?
CYP2C19 act: 1; CYP2C9 inh: 18; CYP2C19 inhib: 0; E coli WT exp: -8; CYP2C9 activ: 0.8

What do the screens show for `Cc1ccccc1NC(=O)N1CCCC(c2nc(-c3ccc(F)cc3)no2)C1` (stereo not given)?
CYP2C19 act: 0.5; CYP2C9 inh: 70*; CYP2C19 inhib: 54*; E coli WT exp: 4; tolC growth inh: -17; CYP2C9 activ: 0.3

How did CC(=O)OCC(=O)NCc1ccc2c(c1)OCO2 do in these assays?
CYP2C19 act: 0.9; CYP2C9 inh: -3; CYP2C19 inhib: 5; E coli WT exp: 10; tolC growth inh: -5; CYP2C9 activ: 1

What do the screens show for `CCn1c(NC(=O)c2cccs2)nc2ccccc21`?
CYP2C19 act: 0.8; CYP2C9 inh: 6; CYP2C19 inhib: 19; E coli WT exp: 3; tolC growth inh: 28; CYP2C9 activ: 0.9

What do the screens show for `O=C(COC(=O)c1ccncc1)Nc1cc(Cl)ccc1Cl`?
CYP2C19 act: 0.3; CYP2C9 inh: 90*; CYP2C19 inhib: 66*; E coli WT exp: -1; CYP2C9 activ: 0.1

How did Cc1nn(C)cc1CN(C)C(=O)c1sc2cccc(Cl)c2c1Cl do in these assays?
CYP2C19 act: 0; CYP2C9 inh: -98; CYP2C19 inhib: 97*; E coli WT exp: 4; tolC growth inh: 19; CYP2C9 activ: 2*

What do the screens show for `Cc1csc(N(C)C(=O)CSc2nnc(COc3cccc4ccccc34)o2)n1`?
CYP2C19 act: 0.8; CYP2C9 inh: -32; CYP2C19 inhib: 20; E coli WT exp: 3; tolC growth inh: 15; CYP2C9 activ: 1.3

What do the screens show for `Cc1cc(OCC(=O)N(C)C)c2c(-c3ccccc3)cc(=O)oc2c1`?
CYP2C19 act: 0.8; CYP2C9 inh: 64*; CYP2C19 inhib: 16; E coli WT exp: 0; tolC growth inh: 6; CYP2C9 activ: 0.4

Results for O=C(NCc1ccccc1)c1ccc(COCC(F)(F)F)o1 ?
CYP2C19 act: 0.1; CYP2C9 inh: 26; CYP2C19 inhib: 85*; E coli WT exp: 10; tolC growth inh: 6; CYP2C9 activ: 0.7

What do the screens show for `CC(=O)NC1C(=O)Nc2c(C)cc(C)cc21` (stereo not given)?
CYP2C19 act: 1; CYP2C9 inh: 4; CYP2C19 inhib: 0; E coli WT exp: 12; CYP2C9 activ: 1

What do the screens show for `N#C/C(=C\c1c(N2CCOCC2)nc2ccccn2c1=O)S(=O)(=O)c1ccccc1`?
CYP2C19 act: 0.8; CYP2C9 inh: 32; CYP2C19 inhib: 15; E coli WT exp: 11; tolC growth inh: 7; CYP2C9 activ: 0.7

How did COC(=O)COc1cccc(NC(=O)c2cccs2)c1 do in these assays?
CYP2C19 act: 0.7; CYP2C9 inh: 28; CYP2C19 inhib: 32; E coli WT exp: -3; tolC growth inh: -10; CYP2C9 activ: 0.7

How did COc1ccc2c(c1)c(C(=O)CN1CCN(C(=O)c3ccco3)CC1)c(C)n2C do in these assays?
CYP2C19 act: 0.4; CYP2C9 inh: 3; CYP2C19 inhib: 57*; E coli WT exp: -1; tolC growth inh: 4; CYP2C9 activ: 1

How did O=C(NC1CCCCCC1)C1CCCN1S(=O)(=O)c1cccc2cccnc12 (stereo not given) do in these assays?
CYP2C19 act: 0.2; CYP2C9 inh: -5; CYP2C19 inhib: 75*; E coli WT exp: 8; tolC growth inh: 5; CYP2C9 activ: 1.1

What do the screens show for `COc1ccc(CCC(C(O)C(F)(F)F)S(=O)c2ccccc2)cc1` (stereo not given)?
CYP2C19 act: 0.4; CYP2C9 inh: 50*; CYP2C19 inhib: 60*; E coli WT exp: 4; tolC growth inh: 0; CYP2C9 activ: 0.5

What do the screens show for `CSc1cc(C)nc(NC(C)=O)n1`?
CYP2C19 act: 1; CYP2C9 inh: -1; CYP2C19 inhib: -2; E coli WT exp: 3; tolC growth inh: -20; CYP2C9 activ: 1

How did COc1ccc(C(O)(C(=O)NNc2ccc(C)cc2)c2cccs2)cc1 (stereo not given) do in these assays?
CYP2C19 act: 0.2; CYP2C9 inh: 24; CYP2C19 inhib: 77*; E coli WT exp: 9; CYP2C9 activ: 0.8

Results for Nc1ccccc1-c1nnc(-c2ccc(-c3ccccc3)cc2)o1 ?
CYP2C19 act: 0.8; CYP2C9 inh: 40; CYP2C19 inhib: 20; E coli WT exp: -9; CYP2C9 activ: 0.6

How did OC(CSc1c(Cl)cccc1Cl)CN1CCN(c2ccc(F)cc2)CC1 (stereo not given) do in these assays?
CYP2C19 act: 0.6; CYP2C9 inh: -16; CYP2C19 inhib: 36; E coli WT exp: -7; CYP2C9 activ: 1.2

Results for Cc1ccc(C)c(NC(=O)Cn2nc(C)c3ccccc3c2=O)c1 ?
CYP2C19 act: 0.9; CYP2C9 inh: 1; CYP2C19 inhib: 14; tolC growth inh: -6; CYP2C9 activ: 1

How did Cc1occc1C(=O)Nc1ccc(S(=O)(=O)N2CCN(C)CC2)cc1 do in these assays?
CYP2C19 act: 0.8; CYP2C9 inh: 21; CYP2C19 inhib: 16; E coli WT exp: 6; tolC growth inh: -4; CYP2C9 activ: 0.8
